This note sets out measurements from PubChem BioAssay.

The inhibition is the relative decrease from the control value, in per cent.

Calls of active or inactive are those of the source.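 How the source made its calls, unless noted: active means fluorescence slope after compound addition differing from the mean of all tested samples at 99.7% confidence, mostly higher but some lower; inactive means the rest.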

Assay [1] in a line: inhibitors of TNFa-induced NFkB p65 translocation, primary screen, imaging, HUVEC, MLSMR starter and 10KST1 sets (AID 438;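 active means inhibition above 20% together with a positive visual image hit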;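 further: compound added about 3h40 before a 20 min TNFalpha stimulation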;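 on inhibition: signal is the nuclear over cytoplasmic p65 intensity ratio per well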). To be noted: HUVEC TNFa-induced p65 nuclear translocation; cell count: measured here: nuclei count (cytotoxicity indicator), at 2.08 µM; inhibition: at 2 µM, stronger effect = higher value, 0% TNFa-plus-vehicle, 100% no-TNFa wells.
The nature of assay [2]: inhibitors of mutant huntingtin aggregation, primary screen, imaging, exon1htt(103Q)mCFP cells, high-content imaging (AID 483;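 active means visual image review flags a hit and inhibition of aggregation exceeds 20%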;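 further: compound exposure lasted 3 days before fixation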;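 on nuclei count: percent of the per-plate median nuclei count of sample wells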). The settings on record: exon1htt(103Q)mCFP cell line, aggregate imaging, at 2 µM; inhibition of aggregation: stronger effect = higher value; nuclei count: measured here: cell count, toxicity.
A short description of assay [3]: inhibitors of E-selectin induction by TNFa, primary screen, imaging, HUVEC, immunofluorescence, MLSMR starter and 10KST1 sets (AID 487;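 active means visually confirmed hit in the image check and inhibition above 20%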;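 on inhibition: signal is fraction of cell area covered by stained E-selectin grains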;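 on nuclei count: 100% = median nuclei count of all wells on the same plate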). The settings on record: HUVEC TNFalpha-induced E-selectin immunofluorescence imaging, at 2 µM; inhibition: stronger effect = higher value; nuclei count: measured here: cell number, toxicity.
Assay [4] concerns the target Voltage-gated potassium channel subunit beta-2 (Rattus norvegicus) (UniProt P62483). The experiment in a line: KvBeta enzyme negative modulators, primary screen, biochemical, NADPH fluorescence (AID 622;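 active means fluorescence slope higher than the sample average by over 3 SD, cut at about -0.22 in these data, passing the limit was not always enough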;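 further: slope of raw intensity against log time taken from 70 to 1610 s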). The settings on record: recombinant KvBeta, 4-cyanobenzaldehyde reduction, at 10 µM, stronger effect = higher value.
The target is the same in assay [5]. The experiment in a line: KvBeta positive modulators, primary screen, biochemical, NADPH fluorescence (AID 623;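 active means NADPH fluorescence slope more negative than the mean of all samples by about 3 SD, 99.7% confidence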;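 further: fluorescence intensity change per second fitted from 20 to 320 s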). To be noted: Recombinant KvBeta, NADPH fluorescence decrease slope, 10 min; at 10 µM; stronger effect = lower value.
For assay [6], the target named is Muscarinic acetylcholine receptor M4 (Homo sapiens) (UniProt P08173). As to the kind of experiment: compounds altering M4/GIRK thallium flux, either direction, primary screen, M4 allosteric agonist project, cell-based, HEK293 M4/GIRK, BTC-AM (AID 625).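 Further: thallium influx through GIRK channels coupled to M4 in HEK293 cells with BTC-AM dye.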 To be noted: at 10 µM, actives lie on both sides. The gist of the method:
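Material: HEK293 cells with M4 receptor and GIRK channels; Times: cells overnight at 37 °C, BTC-AM loading 1 h, reads 2 min total; Technique: kinetic BTC-AM fluorescence sampled at 1 Hz, 10 s pre-addition baseline; Read-out basis: slope over 15–24 s of trace normalized to starting intensity; Controls: carbachol positive, DMSO negative.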

The nature of assay [7]: inhibitors of Sendai virus-induced IRF3 signaling, primary screen, TLR/RLR signaling modifier project, cell-based, Sendai virus stimulus, luciferase, 10K MLSCN set (AID 602276;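 active means inhibition at or above 50% at 10 µM; inactive means inhibition below 50%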;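 further: firefly luciferase from ISG56 promoter only with Renilla not read in this screen; 0% = Sendai virus plus DMSO and 100% = medium plus DMSO without virus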). The settings on record: HEK293 RL24 IRF3 luciferase reporter, at 10 µM, stronger effect = higher value. (In a reporter assay the amount or activity of a reporter protein is the signal.)
Assay [8] is described as follows: inhibitors of poly I:C-induced TLR3 signaling, primary screen, cell-based, poly I:C stimulus, luciferase, 10K MLSCN set (AID 602277;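 active means inhibition of the reporter signal at or above 50%; inactive means inhibition below 50%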). To be noted: HEK293-TLR3 RL24 IRF3 luciferase reporter, at 10 µM, stronger effect = higher value.

Sequence of Voltage-gated potassium channel subunit beta-2 (Rattus norvegicus) (P62483 whole entry, looked up): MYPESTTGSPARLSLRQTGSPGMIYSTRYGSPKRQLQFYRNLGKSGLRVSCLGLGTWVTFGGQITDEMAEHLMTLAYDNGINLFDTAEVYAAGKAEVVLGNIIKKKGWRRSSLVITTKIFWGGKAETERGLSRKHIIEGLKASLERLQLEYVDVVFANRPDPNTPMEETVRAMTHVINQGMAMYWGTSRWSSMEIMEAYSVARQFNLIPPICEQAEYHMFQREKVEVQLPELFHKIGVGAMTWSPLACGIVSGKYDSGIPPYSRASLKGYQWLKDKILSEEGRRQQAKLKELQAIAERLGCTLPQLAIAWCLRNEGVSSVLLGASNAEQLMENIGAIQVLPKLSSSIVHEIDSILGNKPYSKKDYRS
Sequence of Muscarinic acetylcholine receptor M4 (Homo sapiens) (P08173 whole entry, looked up): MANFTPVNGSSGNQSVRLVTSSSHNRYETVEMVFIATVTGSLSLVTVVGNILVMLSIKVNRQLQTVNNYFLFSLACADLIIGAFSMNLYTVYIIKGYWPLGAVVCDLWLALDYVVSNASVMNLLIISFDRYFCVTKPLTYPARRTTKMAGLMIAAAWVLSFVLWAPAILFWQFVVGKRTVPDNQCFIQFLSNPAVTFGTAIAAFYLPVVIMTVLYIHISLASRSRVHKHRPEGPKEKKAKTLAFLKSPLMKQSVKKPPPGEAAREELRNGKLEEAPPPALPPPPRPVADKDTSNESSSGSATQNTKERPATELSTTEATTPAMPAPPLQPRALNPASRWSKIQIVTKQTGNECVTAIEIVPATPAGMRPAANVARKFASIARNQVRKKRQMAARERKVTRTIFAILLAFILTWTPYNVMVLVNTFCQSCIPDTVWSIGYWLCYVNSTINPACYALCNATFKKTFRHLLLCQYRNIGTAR

Consider `O=C(CSc1nnc(-c2cccs2)o1)N1CCOCC1`, for which the cell count in assay [1] stood at 280. For the same compound, the inhibition in assay [1] is -13.9% (inactive); in assay [3], -6.3% (inactive); in assay [7] it was -8.48% (inactive); in assay [8] it was -10.8% (inactive). Besides, in assay [2], the inhibition of aggregation is -11.6% (inactive). Besides, the nuclei count in assay [2] is 88.7%; in assay [3], 118%. For the same compound, the results for the fluorescence slope in assay [4] and in assay [6] were -0.539 (inactive) and 0.0054 (inactive), respectively. Further, the NADPH fluorescence slope in assay [5] was -3.4e-05 (inactive).

With `CC(C)NC(=O)c1ccccc1NC(=O)c1ccccc1N(C)S(C)(=O)=O`, the cell count in assay [1] stood at 554. In addition, the inhibition in assay [1] was 25% (inactive); in assay [3] it was -155% (inactive); in assay [7] it was 10.6% (inactive); in assay [8], 13.7% (inactive). Besides, in assay [2], the inhibition of aggregation was 6.8% (inactive). Also, the figures for the nuclei count in assay [2] and in assay [3] were 104% and 101%, respectively. The fluorescence slope is -0.456 (inactive) in assay [4] and 0.00572 (inactive) in assay [6]. For the same compound, in assay [5], the NADPH fluorescence slope is -5.7e-05 (inactive).

For the compound `CC1(c2ccc(OC(F)F)cc2)NC(=O)N(CC(=O)Nc2ccc3c(c2)OCO3)C1=O` (stereo not drawn), in assay [1], the cell count came to 404. Besides, the inhibition in assay [1] is -6.6% (inactive); in assay [3] it was -7.1% (inactive); in assay [7], -3.26% (inactive); in assay [8], 2.25% (inactive). The inhibition of aggregation in assay [2] was -11.2% (inactive). The values for the nuclei count in assay [2] and in assay [3] were 109% and 107%, respectively. The results for the fluorescence slope in assay [4] and in assay [6] were -0.576 (inactive) and 0.00647 (inactive), respectively. Moreover, in assay [5], the NADPH fluorescence slope is -6.3e-05 (inactive).

Take `Cc1cnc(C(=O)Nc2ccc(-n3cnnn3)cc2)cn1`: in assay [1], the cell count came out at 508. Further, the inhibition in assay [1] was -16.7% (inactive); in assay [3], 15.8% (inactive); in assay [7], 10.3% (inactive); in assay [8], -4.35% (inactive). Moreover, in assay [2], the inhibition of aggregation is -8.7% (inactive). The nuclei count in assay [2] came to 95.2%; in assay [3] it was 95.7%. Further, the fluorescence slope is -0.513 (inactive) in assay [4] and 0.00454 (inactive) in assay [6]. The NADPH fluorescence slope in assay [5] was -5.9e-05 (inactive).

Turning to `CCOC(=O)Cc1nn2c(=O)cc(C)nc2s1`, the cell count in assay [1] worked out at 728. Also, the inhibition was -22.9% (inactive) in assay [1], 2.2% (inactive) in assay [3], 2.1% (inactive) in assay [7] and 11.1% (inactive) in assay [8]. In addition, in assay [2], the inhibition of aggregation was 6.2% (inactive). Besides, the nuclei count turned out to be 118% in assay [2] and 94.9% in assay [3]. In addition, the fluorescence slope in assay [4] was -0.474 (inactive); in assay [6] it was 0.00652 (inactive). Further, in assay [5], the NADPH fluorescence slope is 0.000188 (inactive).

For `COc1cccc2cc(C(=O)N3CCc4ccccc43)c(=O)oc12`, the cell count in assay [1] is 274. Also, the inhibition in assay [1] was 4.3% (inactive); in assay [3], 18.4% (inactive); in assay [7], 8.43% (inactive); in assay [8], 21% (inactive). Also, the inhibition of aggregation in assay [2] is -4.2% (inactive). The nuclei count in assay [2] was 106%; in assay [3], 99%. The fluorescence slope in assay [4] is -0.466 (inactive); in assay [6], 0.00512 (inactive). For the same compound, the NADPH fluorescence slope in assay [5] was -5.5e-06 (inactive).

As for `O=C(NCc1ccc2c(c1)OCO2)c1cc2n(n1)C(C(F)(F)F)CC(c1ccc3c(c1)OCO3)N2` (stereo not drawn), the cell count in assay [1] came out at 407. The inhibition in assay [1] is -1.6% (inactive); in assay [3] it was -32% (inactive); in assay [7], 18.5% (inactive); in assay [8], 24.4% (inactive). Also, the inhibition of aggregation in assay [2] was 26.5% (inactive). In addition, the nuclei count in assay [2] amounted to 89.1%; in assay [3], 106%. The fluorescence slope in assay [4] is -0.558 (inactive); in assay [6] it was 0.0053 (inactive). Besides, the NADPH fluorescence slope in assay [5] was -4.2e-05 (inactive).

In the case of `FC(F)(F)COc1nc(N2CCCCC2)nc(N2CCNCC2)n1`, in assay [1], the cell count came out at 372. Also, the inhibition is -7.9% (inactive) in assay [1], 13.6% (inactive) in assay [3], 4.6% (inactive) in assay [7] and 21.6% (inactive) in assay [8]. For the same compound, the inhibition of aggregation in assay [2] was -3.5% (inactive). Moreover, the nuclei count is 99.5% in assay [2] and 109% in assay [3]. The figures for the fluorescence slope in assay [4] and in assay [6] were -0.321 (inactive) and 0.00559 (inactive), respectively. The NADPH fluorescence slope in assay [5] is -5.4e-05 (inactive).

`Clc1ccc(Cc2nn3c(-c4ccncc4)nnc3s2)cc1`: the cell count in assay [1] was 322. Also, the inhibition in assay [1] was -5.1% (inactive); in assay [3], -102% (inactive); in assay [7], -1.37% (inactive); in assay [8] it was -9.67% (inactive). In assay [2], the inhibition of aggregation is 5.5% (inactive). Further, the figures for the nuclei count in assay [2] and in assay [3] were 83.3% and 110%, respectively. Further, the figures for the fluorescence slope in assay [4] and in assay [6] were -0.523 (inactive) and 0.00382 (inactive), respectively. Moreover, the NADPH fluorescence slope in assay [5] was -0.000147 (inactive).

Turning to `COc1ccc(-c2noc(COc3ccc4ccccc4c3Br)n2)cc1OC`, the cell count in assay [1] is 565. Further, the inhibition was 14.8% (inactive) in assay [1], 8.2% (inactive) in assay [3], -38.1% (inactive) in assay [7] and -45.2% (inactive) in assay [8]. Also, in assay [2], the inhibition of aggregation is -29.8% (inactive). In addition, the nuclei count in assay [2] came out at 109%; in assay [3], 104%. In addition, the fluorescence slope in assay [4] is -0.564 (inactive); in assay [6], 0.00985 (inactive). In addition, the NADPH fluorescence slope in assay [5] was -3e-05 (inactive).

Turning to `Cc1ccc(NCc2nnc(SCC(=O)NCc3ccco3)n2CC2CCCO2)cc1Cl` (stereo not drawn), in assay [1], the cell count came to 331. Also, the inhibition is -11.8% (inactive) in assay [1], 4.6% (inactive) in assay [3], -1.38% (inactive) in assay [7] and -3.61% (inactive) in assay [8]. Also, the inhibition of aggregation in assay [2] is 13.3% (inactive). Further, the nuclei count is 80.1% in assay [2] and 106% in assay [3]. Also, the fluorescence slope in assay [4] was -0.505 (inactive); in assay [6], 0.00472 (inactive). Further, in assay [5], the NADPH fluorescence slope is 2.3e-05 (inactive).

For `CCOc1ccc2c(c1)sc1nc(C(=O)OC)cc(=O)n12`, the cell count in assay [1] was found to be 432. The inhibition in assay [1] was 7.5% (inactive); in assay [3], -0.5% (inactive); in assay [7], 13.7% (inactive); in assay [8], 19.3% (inactive). Further, the inhibition of aggregation in assay [2] was -10.2% (inactive). For the same compound, the nuclei count in assay [2] turned out to be 109%; in assay [3] it was 108%. The values for the fluorescence slope in assay [4] and in assay [6] were -0.175 (inactive) and 0.00476 (inactive), respectively. Besides, in assay [5], the NADPH fluorescence slope was -1.7e-05 (inactive).

Turning to `Brc1ccc(-c2nnc3sc(CN4CCC5(CC4)OCCO5)cn23)cc1`, the cell count in assay [1] was determined as 414. In addition, the inhibition in assay [1] is 3.2% (inactive); in assay [3], -185% (inactive); in assay [7], 11.1% (inactive); in assay [8] it was 14% (inactive). Further, the inhibition of aggregation in assay [2] is -6.9% (inactive). Further, the nuclei count came out at 112% in assay [2] and 130% in assay [3]. The fluorescence slope in assay [4] is -0.57 (inactive); in assay [6], 0.00615 (inactive). The NADPH fluorescence slope in assay [5] was -1.2e-05 (inactive).
